Type in all cases: functional
The species named for test [1] is Rattus norvegicus. The test can be described thus: Hypolipidemic effects(liver weight) in male rats. The gist of the method: (§1)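 Male rats, 10 per group, fed 7 days on chow with 10% fat (5.5% added peanut oil), 1.5% cholesterol and 0.1% cholic acid. Oral gavage on days 4-7 in 4% acacia, usually 50 mg/kg daily. Fasted overnight, killed day 8, atrial blood into EDTA. Plasma cholesterol, TG and HDL cholesterol (after MnCl2/heparin precipitation) by Autoanalyzer. % change vs controls, Student's t test.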

The subject of test [2] is Rattus norvegicus. The test can be described thus: Hypolipidemic effects (low-density lipoprotein (LDL) cholesterol) in male rats; Compound was screening orally at 50 mg/Kg. The gist of the method: as §1
For test [3], the species on record is Rattus norvegicus. Kind of test: Hypolipidemic effects(plasma TG) in male rats. The gist of the method: as §1
Test [4] is filed under the species Rattus norvegicus. Kind of test: Hypolipidemic effects(plasma cholesterol) in male rats. The gist of the method: as §1
In test [5] the test system is Rattus norvegicus. Kind of test: Hypolipidemic effects (high-density lipoprotein (HDL) cholesterol) in male rats;Compound was screening orally at 50 mg/Kg. Summed up:
as §1

Test [6] has as its system Rattus norvegicus. The test can be described thus: Hypolipidemic effects (high-density lipoprotein (HDL) cholesterol) in male rats; Compound was screening orally at 50 mg/Kg. The gist of the method: as §1

`CCCC(=O)c1cc(OCCCC(C)(C)C(=O)OC)ccc1OCCCC(C)(C)C(=O)OC`: the Change in the test filed under Rattus norvegicus [1] is reported as 34%; in the test on Rattus norvegicus [2], -52%; in the test filed under Rattus norvegicus [3], 0%; in the test listed under Rattus norvegicus [4] it was 39%; with Rattus norvegicus [5], 1100%.

`CC(C)(CCCOc1ccc(S(=O)(=O)CCCC(C)(C)C(=O)O)cc1)C(=O)O`: the Change in the test filed under Rattus norvegicus [1] is given as 9%; with Rattus norvegicus [2], -20%; in the test listed under Rattus norvegicus [3] it was 0%; in the test filed under Rattus norvegicus [4] it was 0%; in the test with Rattus norvegicus [6] it was 93%.

Consider `COC(=O)C(C)(C)CCCOc1cc(OCCCC(C)(C)C(=O)OC)cc(-c2ccccc2)c1`, for which the Change is on record as 13% in the test filed under Rattus norvegicus [1]; -42% in the test on Rattus norvegicus [2]; 0% in the test listed under Rattus norvegicus [3]; -41% in the test listed under Rattus norvegicus [4]; 0% in the test with Rattus norvegicus [6].

Consider `Cc1ccccc1-c1cc(OCCCC(C)(C)C(=O)O)ccc1OCCCC(C)(C)C(=O)O`, for which the Change was 22% in the test filed under Rattus norvegicus [1]; -52% in the test on Rattus norvegicus [2]; 55% in the test filed under Rattus norvegicus [3]; 0% in the test filed under Rattus norvegicus [4]; 628% with Rattus norvegicus [6].

Regarding `COC(=O)C(C)(C)CCCOc1ccc(Br)c(OCCCC(C)(C)C(=O)OC)c1`, the Change in the test listed under Rattus norvegicus [1] is reported as 5%; in the test with Rattus norvegicus [2] it was -52%; in the test filed under Rattus norvegicus [3], 0%; in the test listed under Rattus norvegicus [4], -47%; in the test with Rattus norvegicus [6] it was 26%.

As to `CC(C)(CCCOc1ccc(Oc2ccc(OCCCC(C)(C)C(=O)O)cc2)cc1)C(=O)O`, the Change is on record as 0% in the test filed under Rattus norvegicus [1]; -36% with Rattus norvegicus [2]; 0% in the test filed under Rattus norvegicus [3]; -35% in the test listed under Rattus norvegicus [4]; 0% in the test with Rattus norvegicus [6].

Regarding `CC(C)(CCOc1cccc(OCCC(C)(C)C(=O)O)c1)C(=O)O`, the Change in the test filed under Rattus norvegicus [1] is recorded as 17%; in the test on Rattus norvegicus [2] it was -46%; in the test filed under Rattus norvegicus [3] it was 240%; in the test listed under Rattus norvegicus [4], -28%; with Rattus norvegicus [5], 383%.

For `CC(C)(CO)CCCOc1ccc(OCCCC(C)(C)CO)c(-c2ccccc2)c1`, the Change was 30% in the test listed under Rattus norvegicus [1]; -36% in the test with Rattus norvegicus [2]; 0% in the test listed under Rattus norvegicus [3]; 37% in the test filed under Rattus norvegicus [4]; 1105% in the test on Rattus norvegicus [6].

In the case of `CC(C)(CCOc1ccc(Sc2ccc(OCCC(C)(C)C(=O)O)cc2)cc1)C(=O)O`, the Change was 0% in the test filed under Rattus norvegicus [1], -32% in the test listed under Rattus norvegicus [3], -25% in the test filed under Rattus norvegicus [4] and 46% in the test with Rattus norvegicus [5].

As to `COC(=O)C(C)(C)CCCSc1ccc(-c2ccc(SCCCC(C)(C)C(=O)OC)cc2)cc1`, the Change in the test filed under Rattus norvegicus [1] was 14%; in the test on Rattus norvegicus [2], -39%; in the test listed under Rattus norvegicus [3], 60%; in the test filed under Rattus norvegicus [4] it was 0%; with Rattus norvegicus [6], 245%.

Regarding `CC(C)(CCOc1ccc(OCCC(C)(C)C(=O)O)c(Cl)c1)C(=O)O`, the Change is listed as 13% in the test listed under Rattus norvegicus [1], -32% in the test filed under Rattus norvegicus [3], -62% in the test listed under Rattus norvegicus [4] and 348% in the test with Rattus norvegicus [5].

On to `CC(C)(CCCOc1cc(Cl)c(OCCCC(C)(C)C(=O)O)cc1Cl)C(=O)O`, for which the Change in the test filed under Rattus norvegicus [1] is recorded as 41%; in the test listed under Rattus norvegicus [3], 35%; in the test filed under Rattus norvegicus [4], -55%; with Rattus norvegicus [5], 384%.

For `COC(=O)C(C)(C)CCCOc1ccc(OCCCC(C)(C)C(=O)OC)c(C=O)c1`, the Change is 9% in the test filed under Rattus norvegicus [1]; -20% in the test with Rattus norvegicus [2]; 0% in the test listed under Rattus norvegicus [3]; 0% in the test listed under Rattus norvegicus [4]; 217% with Rattus norvegicus [6].

For the compound `COC(=O)C(C)(C)CCCCCOc1ccccc1OCCCCCC(C)(C)C(=O)OC`, the Change in the test filed under Rattus norvegicus [1] is given as 11%; with Rattus norvegicus [2], -19%; in the test filed under Rattus norvegicus [3], 140%; in the test filed under Rattus norvegicus [4], 0%; in the test on Rattus norvegicus [6], 276%.

On to `Cc1cc(SCCCC(C)(C)C(=O)O)c(C)cc1OCCCC(C)(C)C(=O)O`, for which the Change in the test listed under Rattus norvegicus [1] is listed as 14%; with Rattus norvegicus [2] it was -35%; in the test filed under Rattus norvegicus [3], 0%; in the test filed under Rattus norvegicus [4] it was -20%; in the test on Rattus norvegicus [6], 220%.

As for `COC(=O)C(C)(C)CCCOc1cc(OC)c(OCCCC(C)(C)C(=O)OC)cc1OC`, the Change is on record as 0% in the test filed under Rattus norvegicus [1], 0% in the test listed under Rattus norvegicus [3], -33% in the test listed under Rattus norvegicus [4] and 39% in the test with Rattus norvegicus [5].

Consider `CC(C)(CCCOc1ccc(OCCCC(C)(C)C(=O)O)c(Sc2ccccc2)c1)C(=O)O`, for which the Change is 14% in the test listed under Rattus norvegicus [1]; -30% in the test with Rattus norvegicus [2]; 44% in the test listed under Rattus norvegicus [3]; 32% in the test listed under Rattus norvegicus [4]; 428% in the test with Rattus norvegicus [6].

In the case of `COC(=O)C(C)(C)CCCOc1ccc(C(=O)c2ccc(OCCCC(C)(C)C(=O)OC)cc2)cc1`, the Change in the test filed under Rattus norvegicus [1], in the test on Rattus norvegicus [2], in the test listed under Rattus norvegicus [3], in the test listed under Rattus norvegicus [4] and in the test with Rattus norvegicus [6] was 0% in each case.

Turning to `CC(C)(CCCOc1ccc(OCCCC(C)(C)C(=O)O)c(Cc2ccccc2)c1)C(=O)O`, the Change in the test listed under Rattus norvegicus [1] was 14%; with Rattus norvegicus [2], -71%; in the test filed under Rattus norvegicus [3], 0%; in the test filed under Rattus norvegicus [4], -44%; with Rattus norvegicus [6] it was 389%.

Turning to `CC(C)(CCCOc1ccc([S+]([O-])CCCC(C)(C)C(=O)O)cc1)C(=O)O` (centres undefined), the Change was 19% in the test filed under Rattus norvegicus [1]; -31% in the test on Rattus norvegicus [2]; 16% in the test filed under Rattus norvegicus [3]; -33% in the test filed under Rattus norvegicus [4]; 289% with Rattus norvegicus [6].

On to `COC(=O)C(C)(C)CCCOc1ccc(OCCCC(C)(C)C(=O)OC)c(C(C)(C)C)c1`, for which the Change in the test filed under Rattus norvegicus [1] is recorded as 11%; in the test with Rattus norvegicus [2], -41%; in the test filed under Rattus norvegicus [3], 0%; in the test listed under Rattus norvegicus [4], -34%; with Rattus norvegicus [6], 171%.

As to `COC(=O)C(C)(C)CCCOc1ccc(OCCCC(C)(C)C(=O)OC)c(OC)c1`, the Change in the test listed under Rattus norvegicus [1] is 30%; with Rattus norvegicus [2], -31%; in the test listed under Rattus norvegicus [3], 0%; in the test listed under Rattus norvegicus [4] it was -26%; with Rattus norvegicus [5], 566%.

`CC(C)(CCCOc1ccc(OCCCC(C)(C)C(=O)O)c([S+]([O-])c2ccccc2)c1)C(=O)O` (centres undefined): the Change in the test listed under Rattus norvegicus [1] is on record as 16%; in the test with Rattus norvegicus [2], -58%; in the test filed under Rattus norvegicus [3], -21%; in the test filed under Rattus norvegicus [4] it was -27%; with Rattus norvegicus [6], 599%.

As for `COC(=O)c1cc(OCCCC(C)(C)C(=O)OC)cc(OCCCC(C)(C)C(=O)OC)c1`, the Change in the test filed under Rattus norvegicus [1], in the test on Rattus norvegicus [2], in the test listed under Rattus norvegicus [3], in the test filed under Rattus norvegicus [4] and with Rattus norvegicus [6] was 0% throughout.

As for `CCC(=O)c1cc(OCCCC(C)(C)C(=O)OC)ccc1OCCCC(C)(C)C(=O)OC`, the Change in the test listed under Rattus norvegicus [1] is listed as 40%; with Rattus norvegicus [2], -57%; in the test filed under Rattus norvegicus [3], 0%; in the test filed under Rattus norvegicus [4], 0%; in the test with Rattus norvegicus [5], 723%.

Take `COC(=O)C(C)(C)CCCSc1ccc(Cl)c(SCCCC(C)(C)C(=O)OC)c1`: the Change in the test filed under Rattus norvegicus [1] is on record as 0%; in the test with Rattus norvegicus [2], -52%; in the test filed under Rattus norvegicus [3] it was 0%; in the test listed under Rattus norvegicus [4], -53%; in the test with Rattus norvegicus [6], 56%.

For the compound `CC(C)(CCCCOc1cccc(OCCCCC(C)(C)C(=O)O)c1)C(=O)O`, the Change in the test listed under Rattus norvegicus [1] is given as 18%; in the test on Rattus norvegicus [2], -52%; in the test filed under Rattus norvegicus [3], 41%; in the test listed under Rattus norvegicus [4] it was -37%; in the test with Rattus norvegicus [5], 317%.

Take `CCOC(=O)C(C)(C)CCCCCCOc1ccc(OCCCCCCC(C)(C)C(=O)OCC)cc1`: the Change is on record as 0% in the test listed under Rattus norvegicus [1]; -29% with Rattus norvegicus [2]; 0% in the test filed under Rattus norvegicus [3]; -26% in the test filed under Rattus norvegicus [4]; 0% with Rattus norvegicus [6].

Regarding `COC(=O)C(C)(C)CCCOc1cccc(OCCCC(C)(C)C(=O)OC)c1[N+](=O)[O-]`, the Change in the test filed under Rattus norvegicus [1] was 5%; in the test with Rattus norvegicus [2], -43%; in the test filed under Rattus norvegicus [3], 0%; in the test listed under Rattus norvegicus [4], -33%; in the test with Rattus norvegicus [6], 109%.

Turning to `CC(C)(CCOc1ccc(OCCC(C)(C)C(=O)O)cc1)C(=O)O`, the Change is reported as 40% in the test listed under Rattus norvegicus [1], 0% in the test listed under Rattus norvegicus [3], -33% in the test filed under Rattus norvegicus [4] and 370% with Rattus norvegicus [5].

For `CC(C)(CCCOc1ccc(OCCCC(C)(C)C(=O)O)c(C(F)(F)F)c1)C(=O)O`, the Change in the test filed under Rattus norvegicus [1] was 39%; in the test with Rattus norvegicus [2], -45%; in the test filed under Rattus norvegicus [3], 0%; in the test filed under Rattus norvegicus [4], 0%; with Rattus norvegicus [6], 674%.

`COC(=O)C(C)(C)CCCOc1ccc(OCCCC(C)(C)C(=O)OC)c(Br)c1`: the Change in the test filed under Rattus norvegicus [1] is recorded as 30%; in the test filed under Rattus norvegicus [3] it was -39%; in the test listed under Rattus norvegicus [4] it was -45%; with Rattus norvegicus [5] it was 728%.

Take `CCCCCc1cc(OCCCC(C)(C)C(=O)OC)cc(OCCCC(C)(C)C(=O)OC)c1`: the Change in the test filed under Rattus norvegicus [1] was 8%; in the test on Rattus norvegicus [2] it was -67%; in the test filed under Rattus norvegicus [3], -32%; in the test listed under Rattus norvegicus [4], -57%; in the test on Rattus norvegicus [6], 47%.

In the case of `COC(=O)C(C)(C)CCCOc1ccc(C)c(OCCCC(C)(C)C(=O)OC)c1`, the Change in the test filed under Rattus norvegicus [1] is recorded as 4%; in the test with Rattus norvegicus [2], -64%; in the test listed under Rattus norvegicus [3], 0%; in the test listed under Rattus norvegicus [4], -55%; in the test on Rattus norvegicus [6] it was 38%.

As for `CC(=O)OCC(C)(C)CCCOc1ccc(OCCCC(C)(C)COC(C)=O)c(-c2ccccc2)c1`, the Change is reported as 19% in the test listed under Rattus norvegicus [1]; -36% with Rattus norvegicus [2]; 0% in the test listed under Rattus norvegicus [3]; 0% in the test filed under Rattus norvegicus [4]; 602% in the test with Rattus norvegicus [6].

(Values after ChEMBL document CHEMBL1122242, “Phenylenebis(oxy)bis[2,2-dimethylpentanoic acid]s: agents that elevate high-density lipoproteins” (1983).)
